Experimental data collected from several papers.
Protocols differ between the studies behind these lines.
Target: Serine/threonine-protein kinase 4 (STK4, Homo sapiens, UniProt Q13043)
Residues used in one study (Q13043 1-487): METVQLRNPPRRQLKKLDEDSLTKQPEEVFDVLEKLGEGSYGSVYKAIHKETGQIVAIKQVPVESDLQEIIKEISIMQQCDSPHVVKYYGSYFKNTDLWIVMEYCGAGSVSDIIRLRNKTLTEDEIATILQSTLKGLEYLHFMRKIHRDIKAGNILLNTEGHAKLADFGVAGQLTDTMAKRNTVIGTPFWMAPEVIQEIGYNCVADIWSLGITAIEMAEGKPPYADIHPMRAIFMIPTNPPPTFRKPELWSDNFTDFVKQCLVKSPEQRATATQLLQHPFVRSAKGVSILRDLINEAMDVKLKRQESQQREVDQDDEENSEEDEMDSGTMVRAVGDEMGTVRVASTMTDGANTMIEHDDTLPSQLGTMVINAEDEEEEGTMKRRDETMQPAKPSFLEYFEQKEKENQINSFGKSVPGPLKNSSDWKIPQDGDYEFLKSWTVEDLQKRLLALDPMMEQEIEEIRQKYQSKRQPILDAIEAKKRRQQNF

Structure (SMILES) | read-out | method | concentration | remaining binding
Nc1c(C(=O)NCc2ccc(C(=O)NCCCC3CCCCC3)cc2)cnn1-c1ccccc1 | cell-free assay | competition with immobilised ligand | 0.1 µM | 100%
Nc1ncc2c(n1)-c1c([nH]c3ccc(C#CC4CC4)cc13)CCCC2 | binding | competition with immobilised ligand | 1 µM | 100%
O=C(NCCCN1CCOCC1)c1ccc(Nc2nccc(-c3cc4ccccc4s3)n2)cc1 | binding | competition with immobilised ligand | 1 µM | 100%
C[C@@H]1CCN(c2nccc(-c3cnn4ncccc34)n2)C1 | binding |  | 1 µM | 85%
CSc1cccnc1N1CCN(Cc2nc3ccccc3[nH]2)CC1 | cell-free assay | competition with immobilised ligand | 1 µM | 85%
CN(C)c1nccc(-c2cnc3ncccn23)n1 | binding |  | 1 µM | 88%
N#CC1(c2ccccn2)CCN(Cc2cc(C(=O)N3CCCC3)c(=O)n3ccccc23)CC1 | cell-free assay | competition with immobilised ligand | 1 µM | 88%
N[C@H]1CCN(c2nccc(-c3cnn4ncccc34)n2)C1 | binding |  | 1 µM | 100%
COc1cnc(Nc2cccc(S(N)(=O)=O)c2)nc1N1CCN(c2ccccc2)CC1 | binding | competition with immobilised ligand | 1 µM | 100%
FC(F)(F)Oc1cccc(-c2cnc3ccc(-c4ccncc4)nn23)c1 | cell-free assay | competition with immobilised ligand | 5 µM | 100%
O=C(c1ccc(Nc2ncc(Cl)c(-c3ccc(Cl)s3)n2)cc1)N1CCC(N2CCCC2)CC1 | binding | competition with immobilised ligand | 1 µM | 90%
CN(CCCC(F)(F)F)c1nccc(-c2cnn3ncccc23)n1 | binding |  | 1 µM | 89%
CCN1CCN(Cc2ccc(C(=O)Nc3ccc(C)c(Oc4ccc5c(c4)CC(=O)N5)c3)cc2C(F)(F)F)CC1 | binding | competition with immobilised ligand | 1 µM | 100%
CCCOc1ccc([C@@H]2[C@@H](C(=O)O)[C@H](c3ccc4c(c3)OCO4)CN2CC(=O)Nc2c(CC)cccc2CC)cc1 | cell-free assay | competition with immobilised ligand | 1 µM | 95%
O=C(NCC1CCOCC1)c1n[nH]cc1NC(=O)c1c(F)cccc1F | binding | competition with immobilised ligand | 1 µM | 100%
COc1cccc(CNC(=O)c2nc3scc(COCc4ccc(C(=O)O)cc4)c3c(=O)[nH]2)c1 | cell-free assay | competition with immobilised ligand | 1 µM | 75%
c1cnn2ncc(-c3ccnc(N4CCC45COC5)n3)c2c1 | binding |  | 1 µM | 89%
O=C(c1ccc(Nc2ncc(Cl)c(-c3cc4ccccc4s3)n2)cc1)N1CCC(N2CCCC2)CC1 | binding | competition with immobilised ligand | 1 µM | 100%
O=C1CCc2cc(Nc3cc(OC4CCOCC4)c([N+](=O)[O-])cc3Cl)ccc2N1 | cell-free assay | competition with immobilised ligand | 1 µM | 100%
CN(C)c1nccc(-c2cnn3ncccc23)n1 | binding |  | 1 µM | 100%
